Among the data in ChEMBL document CHEMBL1148446, “New analogues of amonafide and elinafide, containing aromatic heterocycles: synthesis, antitumor activity, molecular modeling, and DNA binding properties” (J Med Chem, 2004) are IC50 and Reduction values, retold here.

One assay has as its system PC-3. In words: In vitro cytotoxicity against human prostate carcinoma (PC-3) cell line. Format: functional, cell-based. The procedure, abridged: (§1)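 MTT assay on log-phase cells kept at 37 °C, 5% CO2. Seeded at 2.5 × 10³ cells/well; compound added 24 h later as serial PBS dilutions of a 1 × 10⁻⁵ M DMSO stock. Exposure 72 h, then MTT (1 mg/mL in PBS) for 4 h, DMSO solubilization, absorbance at 570 nm. PBS negative control, doxorubicin positive control. At least three experiments; IC50 = concentration reducing growth to 50% of control.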

The test system of a further assay is HT-29. As to the kind of experiment: In vitro cytotoxicity against human colon carcinoma (HT-29) cell line. Format: functional, cell-based. The method in brief: as §1
For the next assay, the system named is HeLa. As to the kind of experiment: In vitro cytotoxicity against human cervical carcinoma (HeLa) cell line. Format: functional, cell-based. The procedure, abridged: as §1
Another assay concerns Mus musculus. As to the kind of experiment: In vivo antitumor activity in mice infected with HT-29 cells. The assay is classed as functional. The method in brief:
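HT-29 xenografts: 10⁶ cells/0.1 mL DMEM injected sc into the back of athymic nu/nu mice. At ~0.1 cm³ tumors, randomized to 4 control and 4 treated. Dosing 5 mg/kg ip in sterile 0.9% NaCl, daily for 4 days then 10 days off (14-day cycles), up to 60 days; controls given vehicle. Tumors measured 1–2×/week; V = (Dd²)/2.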

Bounds are passed on as bounds.

For `O=C1c2cccc3c2c(cc2sccc23)C(=O)N1CCNCCCNCCN1C(=O)c2cccc3c2c(cc2sccc23)C1=O`, the IC50 in the assay on PC-3 worked out at 930 nM; with HT-29, 47 nM; in the assay with HeLa, 160 nM.
For `CN(CCCN(C)CCN1C(=O)c2cccc3c2c(cc2ccoc23)C1=O)CCN1C(=O)c2cccc3c2c(cc2ccoc23)C1=O`, the IC50 in the assay with PC-3 was 12600 nM; in the assay with HT-29, 710 nM; with HeLa, 2580 nM.
For `O=C1c2cccc3c2c(cc2occc23)C(=O)N1CCNCCCNCCN1C(=O)c2cccc3c2c(cc2occc23)C1=O`, in that order: greater than 100000 nM, 370 nM and 730 nM.
For `CN(C)CCN1C(=O)c2cccc3c2c(cc2sccc23)C1=O`, in that order: 3500 nM, 1150 nM and 800 nM.
The corresponding values for `CN(CCCN(C)CCN1C(=O)c2cccc3c2c(cc2sccc23)C1=O)CCN1C(=O)c2cccc3c2c(cc2sccc23)C1=O` are 1420 nM, 270 nM and 210 nM.
On to `CN(C)CCN1C(=O)c2cccc3c2c(cc2ccsc23)C1=O`, for which the values for the IC50 in the assay with PC-3, in the assay with HT-29 and in the assay on HeLa were 1190 nM, 750 nM and 860 nM, respectively.
With `O=C1c2cccc3c2c(cc2ccoc23)C(=O)N1CCNCCCNCCN1C(=O)c2cccc3c2c(cc2ccoc23)C1=O`, the results for the IC50 with PC-3, in the assay on HT-29 and in the assay with HeLa were 500 nM, 6.8 nM and 44 nM, respectively. In the assay on Mus musculus, the Reduction is given as roughly 80%.
Regarding `CN(C)CCN1C(=O)c2cccc3c2c(cc2occc23)C1=O`, the IC50 in the assay with PC-3 stood at 164 nM; with HT-29 it was 550 nM; with HeLa it was 140 nM.
The corresponding values for `O=C1c2cccc3c2c(cc2ccsc23)C(=O)N1CCNCCCNCCN1C(=O)c2cccc3c2c(cc2ccsc23)C1=O` are 400 nM, 1940 nM and 1040 nM.
For `CN(CCCN(C)CCN1C(=O)c2cccc3c2c(cc2ccsc23)C1=O)CCN1C(=O)c2cccc3c2c(cc2ccsc23)C1=O`, in that order: 2500 nM, 390 nM and 570 nM.
The corresponding values for `CN(C)CCN1C(=O)c2cccc3c2c(cc2ccoc23)C1=O` are 5580 nM, 2690 nM and 4300 nM.
